For 26 compounds, outcome, normalised thallium flux (F/F0 slope) and normalized thallium flux results are on record in PubChem BioAssay.

The structures appear in SMILES notation. Unmarked numbers belong to inactive results. Some of the results follow. Inconclusive results are not listed. The source made the active and inactive calls.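 How the source made its calls, unless noted: active means thallium entry rate above the same plate's blocked-transporter control wells by more than 3 SD; inconclusive means the two repeat wells disagree; inactive means the rest.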

Tested on in the first test: not listed separately
Briefly: inhibitors of larval lipid processing in zebrafish, primary screen, whole organism, PED6 fluorescence, gall bladder and intestine (AID 686;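 active means a full or partial loss of lipid-probe fluorescence in the fish gall bladder, intestine or both, judged by eye; inactive means no fluorescence loss, or compound toxic to the fish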;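 further: larvae 5 to 7 days old with five fish per well; signal comes from phospholipase A2 cleavage of quenched PED6 carried via bile; overnight exposure to compound and PED6 before scoring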). Particulars: Zebrafish larvae PED6 lipid processing, fluorescence scoring; screened at 20 µM (by protocol). Put shortly:
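Doses: 20 µM single dose. Test system: live zebrafish larvae aged 5-7 days, whole organism. Quantity: five larvae per well. Measured by: By-eye fluorescence microscopy. Reagent: ingested quenched lipid PED6 at 100 nM. Read-out: visual per-well fluorescence inhibition score. Times: overnight exposure of larvae to compound plus PED6.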
Take `C=CCn1c(=S)[nH]c2nc3c(cc2c1=O)COC(C)(C)C3`: the call was inactive. In the case of `Cc1cccc(N(CC(O)CN(C)C)S(=O)(=O)c2ccccc2)c1` (centres undefined), the call was inactive. Same read-out and setting: next, `CN1c2ccccc2-c2nc3ccccc3n2C1c1ccco1` (centres undefined): “inactive”.

For the next test, the target named is Solute carrier family 12 member 5 (Homo sapiens) (UniProt Q9H2X9). Briefly: retest of KCC2 transport modulators without sodium – cell-based, HEK293 KCC2, thallium flux, secondary assay, confirmation (AID 1713;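 active means thallium flux slope above the same plate's solvent-only control mean plus 3 SD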). Particulars: FluoZin2 fluorescence, at 10 µM, stronger effect = higher value. Put shortly: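 Read-out basis: F/F0 slope over 10–20 s post-thallium, baseline-normalized; test system: KCC2-expressing HEK cells; detection: FluoZin2 fluorescence, 480/540 nm, 1 Hz; reagent: thallium stimulus; compound dosing: 10 µM single concentration; control set: 2 mM bumetanide as positive, DMSO as negative control; times: 48 min dye loading; buffer or medium: Sodium-free N-methylglucamine chloride buffer; replicates: duplicates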
Sequence of Solute carrier family 12 member 5 (Homo sapiens) (Q9H2X9 whole entry, looked up): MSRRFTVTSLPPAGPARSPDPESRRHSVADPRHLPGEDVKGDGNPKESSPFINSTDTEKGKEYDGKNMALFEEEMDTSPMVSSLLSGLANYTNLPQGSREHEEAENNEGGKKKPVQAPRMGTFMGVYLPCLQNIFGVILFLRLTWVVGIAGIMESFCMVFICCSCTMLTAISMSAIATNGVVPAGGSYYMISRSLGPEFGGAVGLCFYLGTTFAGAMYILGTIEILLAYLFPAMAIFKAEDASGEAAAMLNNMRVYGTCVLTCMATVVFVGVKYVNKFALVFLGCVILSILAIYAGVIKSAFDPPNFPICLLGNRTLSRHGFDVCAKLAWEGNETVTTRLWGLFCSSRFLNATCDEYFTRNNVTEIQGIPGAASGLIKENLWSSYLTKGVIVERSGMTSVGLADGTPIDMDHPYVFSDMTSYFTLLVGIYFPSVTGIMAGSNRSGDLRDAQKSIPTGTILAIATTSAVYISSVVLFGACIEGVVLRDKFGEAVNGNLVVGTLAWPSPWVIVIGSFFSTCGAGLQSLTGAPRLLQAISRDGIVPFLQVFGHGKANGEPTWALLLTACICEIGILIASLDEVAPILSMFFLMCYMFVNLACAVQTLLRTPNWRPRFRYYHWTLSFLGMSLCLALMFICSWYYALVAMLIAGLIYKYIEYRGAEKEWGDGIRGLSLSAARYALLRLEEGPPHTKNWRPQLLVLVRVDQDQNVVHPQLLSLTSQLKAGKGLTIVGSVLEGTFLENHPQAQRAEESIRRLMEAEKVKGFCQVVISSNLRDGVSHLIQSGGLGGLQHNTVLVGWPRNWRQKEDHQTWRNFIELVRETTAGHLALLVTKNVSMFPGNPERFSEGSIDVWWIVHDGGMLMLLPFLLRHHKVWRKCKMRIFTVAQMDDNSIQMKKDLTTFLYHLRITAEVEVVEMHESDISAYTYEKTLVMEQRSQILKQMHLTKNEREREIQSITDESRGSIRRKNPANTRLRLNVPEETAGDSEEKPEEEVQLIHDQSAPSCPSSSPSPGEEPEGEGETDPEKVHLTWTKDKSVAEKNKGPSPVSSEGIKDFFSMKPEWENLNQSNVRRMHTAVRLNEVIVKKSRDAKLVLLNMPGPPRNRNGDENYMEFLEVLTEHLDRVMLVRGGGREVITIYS
`CCOC(=O)c1ccccc1N1C(=O)C2Sc3[nH]c(=O)sc3C(/C=C/c3ccccc3)C2C1=O` (centres undefined): the normalised thallium flux (F/F0 slope) was 0.00694. The same measure, in the same setting: next, `O=C(O)CS/C(=C\c1ccc(F)cc1)c1nc2ccccc2s1`: 0.0153.

Take `CCCC(=O)N1c2ccccc2NC2=C(C(=O)CCC2)C1c1ccc(F)cc1` (centres undefined): the normalised thallium flux (F/F0 slope) was 0.0086. Still for that read-out and setting: the same measure for `COc1ccc(Cl)cc1S(=O)(=O)Nc1cccc(C(=O)O)c1`: 0.00707.

Take `CCOC(=O)c1c(NC(=S)NC)sc2c1CCCC2`: the normalised thallium flux (F/F0 slope) is 0.0181 (active). On the same count and under the same terms, next, `CCn1c(SCC(=O)c2ccc3ccccc3c2)nnc1-c1cccs1`: 0.00706; `Cc1ccc(-c2noc(CN3CCN(Cc4ccccc4)CC3)n2)cc1`: 0.0176; `Cc1sc2ncnc(Sc3nc4ccccc4s3)c2c1C`: 0.0102.

With `Cc1cccc(N(CC(O)CN(C)C)S(=O)(=O)c2ccccc2)c1` (centres undefined), the normalised thallium flux (F/F0 slope) is 0.00903. Still for that read-out and setting: next, `C[C@@H](C(=O)Nc1ccc2ccccc2c1)[C@@H]1C[C@@]1(C)[C@@H](NC(=O)c1cccnc1)c1ccccc1`: 0.00785; `N#Cc1ccc(C(=O)Nc2nc(-c3cccs3)c(C(=O)C(F)(F)F)s2)cc1`: 0.00795; `CC[C@@H](C)[C@@H](C(=O)N1CCN(C(=O)OC(C)(C)C)CC1)n1cc(CCC(=O)O)nn1`: 0.0104. Same read-out and setting: next, `CN1c2ccccc2-c2nc3ccccc3n2C1c1ccco1` (centres undefined): 0.00855.

Tested on in a further test: not listed separately
Briefly: PubChem AID 1714.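 Further: raw slope of fluorescence over initial fluorescence between 10 and 20 s after thallium.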 Particulars: HEK293-KCC2 + bumetanide/ouabain, thallium flux FluoZin2; at 10 µM; stronger effect = higher value. The procedure, abridged:
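material = KCC2-expressing HEK cells | reagent = thallium stimulus | compound dosing = 10 µM single dose | schedule = cells overnight at 37 °C, FluoZin2-AM dye loading 48 min | technique = kinetic FluoZin2 fluorescence, ex 480/em 540 nm | evaluation = normalized thallium flux slope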
In the case of `O=C(Nc1ccccc1F)C1C2C=CC3(O2)C1C(=O)N(c1cccnc1)C3C(=O)NC1CCCCC1` (centres undefined), the normalized thallium flux was 0.00547 (active). The same measure, in the same setting: the same measure for `Cc1ccc(C(=O)NC(=S)Nc2ccccc2C)cc1`: 0.0441 (active); for `CC1CC(C)(C)n2c(O)c(N=NC(N)=S)c3cccc1c32` (centres undefined): 0.0259 (active); for `CC(C)CNC(=S)NC(=O)c1ccc(Cl)cc1`: 0.0714 (active).

As for `CC(C)(C)c1ccc(C(=O)NCC(=O)OCN2C(=O)c3ccccc3C2=O)cc1`, the normalized thallium flux was 0.00471. The same measure, in the same setting: next, `C/C(=C\C(=O)c1ccc(Br)cc1)N1CCCCC1`: 0.0396 (active); `Cc1ccccc1-c1nc(CS(=O)(=O)CC(=O)N2CCc3ccccc3C2)c(C)o1`: 0.00657; `Cc1[nH]n(-c2ccccc2)c(=O)c1N=Nc1ccccc1C(=O)N1CCCCC1`: 0.0338 (active). The same measure, in the same setting: the same measure for `CCC(CC)NC(=O)CSc1nnc(-c2c[nH]c3ccccc23)o1`: 0.00461. On to `C=CCn1c(=S)[nH]c2nc3c(cc2c1=O)COC(C)(C)C3`, for which the normalized thallium flux was 0.0176 (active). For the compound `C/C(=N\NC(=S)NC1CCCCC1)c1ccc(C)o1`, the normalized thallium flux was 0.0335 (active). Still for that read-out and setting: next, `O=C(CSc1cccc2cccnc12)N/N=C/c1cccnc1`: 0.0504 (active); `N#Cc1c(-c2ccc(Cl)cc2)c2c([nH]c1=S)CCCC2`: 0.0281 (active).
